Measurements taken from ChEMBL document CHEMBL5303300, “EUbOPEN Chemogenomics Library - Multiplex” (2023).
Several values for one entry are separate records, joined by “and”; a condition that tells them apart may be missing. Identical values can stand only once.

What was measured:
Format in all cases: toxicity, cell-based
Fibroblast = assay: Multiplex assay against human fibroblast; conditions: number of replicates 2
Procedure, shortened: (§1)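 Tubulin, mitochondrial-mass and membrane-permeability phenotypes are per cents of healthy-nucleus cells. Cells were gated by CellPathfinder machine learning into Hoechst high-intensity objects or normal cells, normal cells into healthy, pyknosed or fragmented nuclei, and pyknosed cells into mitotic or apoptotic. Before that, live cells stained at seeding with Hoechst33342, BioTracker Green Microtubule Cytoskeleton Dye, MitoTracker Red and Annexin V Alexa Fluor 680 were imaged on a CQ1 microscope at 37°C and 5% CO2 after compound addition.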

HEK-293T = assay: Multiplex assay against HEK293T; conditions: human, number of replicates 2; procedure, shortened: as §1
U2OS = assay: Multiplex assay against U2OS; conditions: human, number of replicates 2; procedure, shortened: as §1
[1] = 12 h, 1 µM, compound concentration 1 uM
[2] = 12 h, 10 µM, compound concentration 10 uM
[3] = 24 h, 1 µM, compound concentration 1 uM
[4] = 24 h, 10 µM, compound concentration 10 uM
[5] = 48 h, 1 µM, compound concentration 1 uM
[6] = 48 h, 10 µM, compound concentration 10 uM

## CCc1cnn2c(NCc3ccc[n+]([O-])c3)cc(N3CCCCC3CCO)nc12 (stereo not drawn)
Fibroblast; [1]
  Population Apoptotic (%): 35% and 55%
  Population Fragmented Nuclei (%): 7% and 13%
  Population Healthy Nuclei (%): 73% and 62%
  Population Hoechst High Intensity Objects (%): 0%
  Population Membrane Permeable-Phenotype (%): 3% and 4%
  Population Mitochondria Different-Phenotype (%): 1% and 0%
  Population Mitotic Cells (%): 65% and 44%
  Population Normal (%): 100%
  Population Pyknosed Nuclei (%): 19% and 23%
  Population Tubulin-Different-Phenotype (%): 13% and 9%
  Total Cell Count: 209 and 219
Fibroblast; [2]
  Population Apoptotic (%): 42% and 55%
  Population Fragmented Nuclei (%): 6% and 7%
  Population Healthy Nuclei (%): 75%
  Population Hoechst High Intensity Objects (%): 0%
  Population Membrane Permeable-Phenotype (%): 5% and 7%
  Population Mitochondria Different-Phenotype (%): 2% and 3%
  Population Mitotic Cells (%): 57% and 44%
  Population Normal (%): 99% and 100%
  Population Pyknosed Nuclei (%): 17% and 16%
  Population Tubulin-Different-Phenotype (%): 31% and 26%
  Total Cell Count: 191 and 174
Fibroblast; [3]
  Population Apoptotic (%): 59% and 63%
  Population Fragmented Nuclei (%): 9% and 13%
  Population Healthy Nuclei (%): 68% and 67%
  Population Hoechst High Intensity Objects (%): 0%
  Population Membrane Permeable-Phenotype (%): 7% and 3%
  Population Mitochondria Different-Phenotype (%): 2% and 0%
  Population Mitotic Cells (%): 40% and 36%
  Population Normal (%): 100%
  Population Pyknosed Nuclei (%): 22% and 19%
  Population Tubulin-Different-Phenotype (%): 18% and 10%
  Total Cell Count: 188 and 213
Fibroblast; [4]
  Population Apoptotic (%): 68% and 52%
  Population Fragmented Nuclei (%): 8% and 9%
  Population Healthy Nuclei (%): 77% and 75%
  Population Hoechst High Intensity Objects (%): 0%
  Population Membrane Permeable-Phenotype (%): 10% and 4%
  Population Mitochondria Different-Phenotype (%): 2% and 6%
  Population Mitotic Cells (%): 32% and 48%
  Population Normal (%): 100%
  Population Pyknosed Nuclei (%): 13% and 15%
  Population Tubulin-Different-Phenotype (%): 43% and 38%
  Total Cell Count: 181 and 162
Fibroblast; [5]
  Population Apoptotic (%): 65% and 64%
  Population Fragmented Nuclei (%): 9% and 12%
  Population Healthy Nuclei (%): 55% and 61%
  Population Hoechst High Intensity Objects (%): 0%
  Population Membrane Permeable-Phenotype (%): 8% and 9%
  Population Mitochondria Different-Phenotype (%): 0% and 3%
  Population Mitotic Cells (%): 34% and 35%
  Population Normal (%): 100% and 99%
  Population Pyknosed Nuclei (%): 35% and 26%
  Population Tubulin-Different-Phenotype (%): 15% and 17%
  Total Cell Count: 188 and 216
Fibroblast; [6]
  Population Apoptotic (%): 73% and 63%
  Population Fragmented Nuclei (%): 11% and 6%
  Population Healthy Nuclei (%): 63%
  Population Hoechst High Intensity Objects (%): 0%
  Population Membrane Permeable-Phenotype (%): 14% and 20%
  Population Mitochondria Different-Phenotype (%): 1% and 4%
  Population Mitotic Cells (%): 26% and 36%
  Population Normal (%): 100% and 99%
  Population Pyknosed Nuclei (%): 25% and 29%
  Population Tubulin-Different-Phenotype (%): 43% and 41%
  Total Cell Count: 179 and 149
HEK-293T; [1]
  Population Apoptotic (%): 70% and 62%
  Population Fragmented Nuclei (%): 3% and 2%
  Population Healthy Nuclei (%): 83% and 90%
  Population Hoechst High Intensity Objects (%): 9% and 7%
  Population Membrane Permeable-Phenotype (%): 0% and 1%
  Population Mitochondria Different-Phenotype (%): 47% and 51%
  Population Mitotic Cells (%): 29% and 37%
  Population Normal (%): 90% and 92%
  Population Pyknosed Nuclei (%): 12% and 7%
  Population Tubulin-Different-Phenotype (%): 70% and 75%
  Total Cell Count: 349 and 339
HEK-293T; [2]
  Population Apoptotic (%): 52% and 86%
  Population Fragmented Nuclei (%): 3%
  Population Healthy Nuclei (%): 89% and 90%
  Population Hoechst High Intensity Objects (%): 13%
  Population Membrane Permeable-Phenotype (%): 2% and 1%
  Population Mitochondria Different-Phenotype (%): 59% and 57%
  Population Normal (%): 86%
  Population Pyknosed Nuclei (%): 7% and 6%
  Population Tubulin-Different-Phenotype (%): 86%
  Total Cell Count: 345 and 378
HEK-293T; [3]
  Population Apoptotic (%): 74% and 68%
  Population Fragmented Nuclei (%): 3% and 2%
  Population Healthy Nuclei (%): 86%
  Population Hoechst High Intensity Objects (%): 10% and 11%
  Population Membrane Permeable-Phenotype (%): 1% and 0%
  Population Mitochondria Different-Phenotype (%): 60% and 52%
  Population Mitotic Cells (%): 25% and 31%
  Population Normal (%): 89% and 88%
  Population Pyknosed Nuclei (%): 10% and 11%
  Population Tubulin-Different-Phenotype (%): 70% and 67%
  Total Cell Count: 295 and 327
HEK-293T; [4]
  Population Apoptotic (%): 47% and 79%
  Population Fragmented Nuclei (%): 4% and 3%
  Population Healthy Nuclei (%): 88%
  Population Hoechst High Intensity Objects (%): 18% and 17%
  Population Membrane Permeable-Phenotype (%): 0%
  Population Mitochondria Different-Phenotype (%): 70% and 67%
  Population Mitotic Cells (%): 52% and 20%
  Population Normal (%): 81% and 82%
  Population Pyknosed Nuclei (%): 6% and 8%
  Population Tubulin-Different-Phenotype (%): 83% and 85%
  Total Cell Count: 300 and 355
HEK-293T; [5]
  Population Apoptotic (%): 68% and 80%
  Population Fragmented Nuclei (%): 4% and 3%
  Population Healthy Nuclei (%): 85% and 80%
  Population Hoechst High Intensity Objects (%): 11% and 13%
  Population Membrane Permeable-Phenotype (%): 0%
  Population Mitochondria Different-Phenotype (%): 71% and 75%
  Population Mitotic Cells (%): 32% and 19%
  Population Normal (%): 88% and 86%
  Population Pyknosed Nuclei (%): 10% and 16%
  Population Tubulin-Different-Phenotype (%): 74% and 67%
  Total Cell Count: 268 and 257
HEK-293T; [6]
  Population Apoptotic (%): 43% and 68%
  Population Fragmented Nuclei (%): 1% and 5%
  Population Healthy Nuclei (%): 91% and 87%
  Population Hoechst High Intensity Objects (%): 19% and 20%
  Population Membrane Permeable-Phenotype (%): 1% and 0%
  Population Mitochondria Different-Phenotype (%): 74% and 73%
  Population Mitotic Cells (%): 56% and 31%
  Population Normal (%): 80% and 79%
  Population Pyknosed Nuclei (%): 6% and 7%
  Population Tubulin-Different-Phenotype (%): 83%
  Total Cell Count: 292 and 309
U2OS; [1]
  Population Apoptotic (%): 58% and 91%
  Population Healthy Nuclei (%): 22% and 40%
  Population Hoechst High Intensity Objects (%): 0%
  Population Membrane Permeable-Phenotype (%): 25% and 12%
  Population Mitochondria Different-Phenotype (%): 12% and 2%
  Population Normal (%): 100%
  Population Pyknosed Nuclei (%): 34% and 49%
  Population Tubulin-Different-Phenotype (%): 75% and 86%
U2OS; [2]
  Population Apoptotic (%): 78% and 66%
  Population Fragmented Nuclei (%): 17% and 14%
  Population Healthy Nuclei (%): 40% and 47%
  Population Hoechst High Intensity Objects (%): 0%
  Population Mitochondria Different-Phenotype (%): 11% and 0%
  Population Mitotic Cells (%): 21% and 33%
  Population Normal (%): 100%
  Population Pyknosed Nuclei (%): 42% and 38%
  Population Tubulin-Different-Phenotype (%): 44% and 76%
U2OS; [3]
  Population Apoptotic (%): 100%
  Population Healthy Nuclei (%): 20% and 30%
  Population Hoechst High Intensity Objects (%): 0% and 1%
  Population Membrane Permeable-Phenotype (%): 20% and 10%
  Population Mitotic Cells (%): 0%
  Population Normal (%): 100% and 98%
  Population Pyknosed Nuclei (%): 32% and 53%
  Population Tubulin-Different-Phenotype (%): 100% and 82%
U2OS; [4]
  Population Apoptotic (%): 87% and 82%
  Population Fragmented Nuclei (%): 14% and 12%
  Population Healthy Nuclei (%): 34% and 33%
  Population Hoechst High Intensity Objects (%): 4% and 1%
  Population Membrane Permeable-Phenotype (%): 6% and 10%
  Population Mitochondria Different-Phenotype (%): 6% and 8%
  Population Mitotic Cells (%): 12% and 17%
  Population Normal (%): 95% and 98%
  Population Pyknosed Nuclei (%): 51% and 53%
  Population Tubulin-Different-Phenotype (%): 43% and 63%
U2OS; [5]
  Population Apoptotic (%): 100% and 97%
  Population Healthy Nuclei (%): 25% and 16%
  Population Hoechst High Intensity Objects (%): 0% and 3%
  Population Membrane Permeable-Phenotype (%): 12% and 31%
  Population Mitochondria Different-Phenotype (%): 25% and 21%
  Population Mitotic Cells (%): 0% and 2%
  Population Normal (%): 100% and 96%
  Population Pyknosed Nuclei (%): 28% and 74%
  Population Tubulin-Different-Phenotype (%): 75% and 100%
U2OS; [6]
  Population Apoptotic (%): 95% and 82%
  Population Fragmented Nuclei (%): 10% and 19%
  Population Healthy Nuclei (%): 18% and 11%
  Population Hoechst High Intensity Objects (%): 1%
  Population Mitochondria Different-Phenotype (%): 45% and 33%
  Population Normal (%): 98%
  Population Pyknosed Nuclei (%): 71% and 68%
  Population Tubulin-Different-Phenotype (%): 81% and 83%
